Measured values published in ChEMBL document CHEMBL2401735, “Synthesis and cytotoxicity of novel (thiazol-2-yl)hydrazine derivatives as promising anti-Candida agents” (Eur J Med Chem, 2013).
Values after ≈ are worked out from the molar mass of the structure shown.

Assays:
Proteus mirabilis = test: Antibacterial activity against Proteus mirabilis assessed as growth inhibition after 18 to 22 hrs by broth microdilution method; assay type: functional
Procedure, shortened: (§1)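 Bacterial isolates subcultured for purity, identified conventionally. Broth microdilution per NCCLS in Mueller-Hinton II broth; plates with growth control (no compound) and medium-only control, incubated 18-22 h at 35 °C. MIC taken as lowest concentration giving complete growth inhibition by unaided eye.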

Staphylococcus aureus = test: Antibacterial activity against Staphylococcus aureus assessed as growth inhibition after 18 to 22 hrs by broth microdilution method; assay type: functional; procedure, shortened: as §1
[1] = test system: Streptococcus alpha-hemolyticus; test: Antibacterial activity against Streptococcus alpha-hemolyticus assessed as growth inhibition after 18 to 22 hrs by broth microdilution method
[Candida] sake = Anticandida activity against Candida sake clinical isolate assessed as growth inhibition after 24 hrs by broth microdilution method; assay type: functional; conditions: Fermentozyma sake
Procedure, shortened: (§2)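 Clinical Candida isolates subcultured for purity and optimal growth before testing; compounds dissolved in DMSO. Broth microdilution per NCCLS in Sabouraud dextrose broth, serial dilutions, inoculum about 10³/mL, with growth control and medium-only control; 24 h incubation at 37 °C. MIC is the lowest concentration giving complete visible inhibition.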

Enterococcus faecalis = test: Antibacterial activity against […] assessed as growth inhibition after 18 to 22 hrs by broth microdilution method; assay type: functional; procedure, shortened: as §1
Pichia kudriavzevii = test: Anticandida activity against Candida krusei clinical isolate assessed as growth inhibition after 24 hrs by broth microdilution method; assay type: functional; procedure, shortened: as §2
Candida parapsilosis = test: Anticandida activity against Candida parapsilosis clinical isolate assessed as growth inhibition after 24 hrs by broth microdilution method; assay type: functional; conditions: Lodderomyces parapsilosis; procedure, shortened: as §2
Enterobacter sp. = test: Antibacterial activity against Enterobacter spp. assessed as growth inhibition after 18 to 22 hrs by broth microdilution method; assay type: functional; procedure, shortened: as §1
Candida tropicalis = test: Anticandida activity against Candida tropicalis clinical isolate assessed as growth inhibition after 24 hrs by broth microdilution method; assay type: functional; procedure, shortened: as §2
Staphylococcus warneri = test: Antibacterial activity against Staphylococcus warneri assessed as growth inhibition after 18 to 22 hrs by broth microdilution method; assay type: functional; procedure, shortened: as §1
Klebsiella oxytoca = test: Antibacterial activity against Klebsiella oxytoca assessed as growth inhibition after 18 to 22 hrs by broth microdilution method; assay type: functional; procedure, shortened: as §1
Candida albicans = test: Anticandida activity against Candida albicans clinical isolate assessed as growth inhibition after 24 hrs by broth microdilution method; assay type: functional; procedure, shortened: as §2
Escherichia coli = test: Antibacterial activity against Escherichia coli assessed as growth inhibition after 18 to 22 hrs by broth microdilution method; assay type: functional; procedure, shortened: as §1
Nakaseomyces glabratus = test: Anticandida activity against Candida glabrata clinical isolate assessed as growth inhibition after 24 hrs by broth microdilution method; assay type: functional; procedure, shortened: as §2

Row | SMILES | MIC (Proteus mirabilis) | MIC (Staphylococcus aureus) | MIC [1] | MIC ([Candida] sake) | MIC (Enterococcus faecalis) | MIC (Pichia kudriavzevii) | MIC (Candida parapsilosis) | MIC (Enterobacter sp.) | MIC (Candida tropicalis) | MIC (Staphylococcus warneri) | MIC (Klebsiella oxytoca) | MIC (Candida albicans) | MIC (Escherichia coli) | MIC (Nakaseomyces glabratus)
1 | CCCCC/C(C)=N/Nc1nc(-c2ccc(OC)cc2OC)cs1 | > 256 µg/mL | > 256 µg/mL | > 256 µg/mL | 256 µg/mL (≈ 737 µM) | > 256 µg/mL | 256 µg/mL (≈ 737 µM) | 256 µg/mL (≈ 737 µM) | > 256 µg/mL | 256 µg/mL (≈ 737 µM) | > 256 µg/mL | > 256 µg/mL | 64 µg/mL (≈ 184 µM) | > 256 µg/mL | 128 µg/mL (≈ 368 µM)
2 | CCCC/C(CC)=N/Nc1nc(-c2ccc(OC)cc2OC)cs1 | > 256 µg/mL | > 256 µg/mL | > 256 µg/mL | 256 µg/mL (≈ 737 µM) | > 256 µg/mL | 256 µg/mL (≈ 737 µM) | 256 µg/mL (≈ 737 µM) | > 256 µg/mL | 256 µg/mL (≈ 737 µM) | > 256 µg/mL | > 256 µg/mL | 128 µg/mL (≈ 368 µM) | > 256 µg/mL | 128 µg/mL (≈ 368 µM)
3 | CCCCCC/C(C)=N/Nc1nc(-c2ccc(OC)cc2OC)cs1 | > 256 µg/mL | > 256 µg/mL | > 256 µg/mL | 256 µg/mL (≈ 708 µM) | > 256 µg/mL | 256 µg/mL (≈ 708 µM) | 256 µg/mL (≈ 708 µM) | > 256 µg/mL | 256 µg/mL (≈ 708 µM) | > 256 µg/mL | > 256 µg/mL | 64 µg/mL (≈ 177 µM) | > 256 µg/mL | 64 µg/mL (≈ 177 µM)
4 | COc1ccc(-c2csc(N/N=C(\C)C3CCCCC3)n2)c(OC)c1 | > 256 µg/mL | > 256 µg/mL | > 256 µg/mL | 256 µg/mL (≈ 712 µM) | > 256 µg/mL | 256 µg/mL (≈ 712 µM) | 256 µg/mL (≈ 712 µM) | > 256 µg/mL | 256 µg/mL (≈ 712 µM) | > 256 µg/mL | > 256 µg/mL | 64 µg/mL (≈ 178 µM) | > 256 µg/mL | 64 µg/mL (≈ 178 µM)
5 | COc1ccc(-c2csc(NN=C3CCCCCCC3)n2)c(OC)c1 | > 256 µg/mL | > 256 µg/mL | > 256 µg/mL | 256 µg/mL (≈ 712 µM) | > 256 µg/mL | 256 µg/mL (≈ 712 µM) | 256 µg/mL (≈ 712 µM) | > 256 µg/mL | 256 µg/mL (≈ 712 µM) | > 256 µg/mL | > 256 µg/mL | 64 µg/mL (≈ 178 µM) | > 256 µg/mL | 256 µg/mL (≈ 712 µM)
6 | CC(C)=NNc1nc(-c2ccc(Cl)cc2Cl)cs1 | > 256 µg/mL | > 256 µg/mL | > 256 µg/mL | 8 µg/mL (≈ 26.6 µM) | > 256 µg/mL | 8 µg/mL (≈ 26.6 µM) | 8 µg/mL (≈ 26.6 µM) | > 256 µg/mL | 4 µg/mL (≈ 13.3 µM) | > 256 µg/mL | > 256 µg/mL | 2 µg/mL (≈ 6.66 µM) | > 256 µg/mL | 2 µg/mL (≈ 6.66 µM)
7 | CC/C(C)=N/Nc1nc(-c2ccc(Cl)cc2Cl)cs1 | > 256 µg/mL | > 256 µg/mL | > 256 µg/mL | 8 µg/mL (≈ 25.5 µM) | > 256 µg/mL | 8 µg/mL (≈ 25.5 µM) | 8 µg/mL (≈ 25.5 µM) | > 256 µg/mL | 4 µg/mL (≈ 12.7 µM) | > 256 µg/mL | > 256 µg/mL | 2 µg/mL (≈ 6.36 µM) | > 256 µg/mL | 4 µg/mL (≈ 12.7 µM)
8 | CCC/C(C)=N/Nc1nc(-c2ccc(Cl)cc2Cl)cs1 | > 256 µg/mL | > 256 µg/mL | > 256 µg/mL | 256 µg/mL (≈ 780 µM) | > 256 µg/mL | 256 µg/mL (≈ 780 µM) | 256 µg/mL (≈ 780 µM) | > 256 µg/mL | 4 µg/mL (≈ 12.2 µM) | > 256 µg/mL | > 256 µg/mL | 2 µg/mL (≈ 6.09 µM) | > 256 µg/mL | 2 µg/mL (≈ 6.09 µM)
9 | CCC(CC)=NNc1nc(-c2ccc(Cl)cc2Cl)cs1 | > 256 µg/mL | > 256 µg/mL | > 256 µg/mL | 256 µg/mL (≈ 780 µM) | > 256 µg/mL | 256 µg/mL (≈ 780 µM) | 256 µg/mL (≈ 780 µM) | > 256 µg/mL | 4 µg/mL (≈ 12.2 µM) | > 256 µg/mL | > 256 µg/mL | 0.5 µg/mL (≈ 1.52 µM) | > 256 µg/mL | 4 µg/mL (≈ 12.2 µM)
10 | CC(C)(O/N=C(\C(=O)N[C@@H]1C(=O)N2C(C(=O)[O-])=C(C[n+]3ccccc3)CS[C@H]12)c1csc(N)n1)C(=O)O [CEFTAZIDIME] | 8 µg/mL (≈ 14.6 µM) | 2 µg/mL (≈ 3.66 µM) | 4 µg/mL (≈ 7.32 µM) | – | 4 µg/mL (≈ 7.32 µM) | – | – | 8 µg/mL (≈ 14.6 µM) | – | 4 µg/mL (≈ 7.32 µM) | 8 µg/mL (≈ 14.6 µM) | – | 4 µg/mL (≈ 7.32 µM) | –
11 | OC(Cn1cncn1)(Cn1cncn1)c1ccc(F)cc1F [FLUCONAZOLE] | – | – | – | 4 µg/mL (≈ 13.1 µM) | – | 4 µg/mL (≈ 13.1 µM) | 4 µg/mL (≈ 13.1 µM) | – | 4 µg/mL (≈ 13.1 µM) | – | – | 4 µg/mL (≈ 13.1 µM) | – | 4 µg/mL (≈ 13.1 µM)
12 | COC1=CC(=O)C[C@@H](C)[C@]12Oc1c(Cl)c(OC)cc(OC)c1C2=O [GRISEOFULVIN] | – | – | – | 8 µg/mL (≈ 22.7 µM) | – | 8 µg/mL (≈ 22.7 µM) | 8 µg/mL (≈ 22.7 µM) | – | 8 µg/mL (≈ 22.7 µM) | – | – | 4 µg/mL (≈ 11.3 µM) | – | 4 µg/mL (≈ 11.3 µM)
